# This is a sample that favours compounds with a hit; in the whole collection about 3.6% have one here.
# SKKanGAS inh: blocks kanamycin growth of S. pyogenes SKKanGAS strain; BacTiter-Glo, 6 h; actives 1.3% (n = 300,000); inhibition, % at 7.5 µM;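 active = mean replicate score, as percent of positive control median, at least 50; inconclusive = mean below 50 but one replicate at or above 50; inactive = mean and every replicate below 50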;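 also: strain carries kanamycin resistance gene driven by streptokinase promoter and grows in 40 µg/ml kanamycin; loss of luminescence reflects streptokinase promoter inhibition or plain growth inhibition; 0% = median of DMSO wells and 100% = positive control at its reference dose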
# Beta apoptosis: beta cell apoptosis inhibition; INS-1E cytokine-induced death, ATP luminescence, 48 h; percent of positive-control rescue, neutral wells zero; protection from apoptosis, % (no concentration beside the values); actives 0.8% (n = 300,000); AID 435005;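 active = Every replicate reaches about 75%, or at least half do and their mean reaches it too, limit read from the data; inconclusive = At least half of replicates reach the limit but their mean does not; inactive = Under half of replicates reach the limit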;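 also: 0% = cytokine-treated negative control wells and 100% = positive control rescue; higher means more ATP so stronger rescue from cytokine killing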
# T cruzi repl: blocks replication of Trypanosoma cruzi; inhibition, % (concentration not given with the values); actives 1.4% (n = 300,000); T. cruzi beta-gal in NIH3T3, luminescence, 90 h;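 active = mean inhibition across valid replicates above about 55%, limit read from the data; inconclusive = mean below that limit but half or more replicates reach it; inactive = mean below it, under half of replicates reach it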;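 also: signal also drops with host cell toxicity which is not excluded here; 0% = plate median of DMSO wells and 100% = zero luminescence signal; higher percent means less beta-gal luminescence so fewer parasites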
#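 System: NIH/3T3 fibroblasts plus reporter T. cruzi. Medium: DMEM plus 2% FBS. Probe or stimulus: 5000 reporter trypomastigotes per well. Compound: single 50 nL compound addition per well in DMSO. Incubation: co-culture of at least 90 h after 3 h attachment. Detection: GalScreen β-gal luminescence, detergent lysis, 60 min. Evaluation: parasite load inhibition, %.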
# PfHsp90 set2: growth inhibition of yeast expressing Plasmodium Hsp90 | S. cerevisiae expressing PfHsp90, BacTiter-Glo ATP, 48 h; yeast lacking PDR1 and PDR3 efflux regulators | inhibition, % at 9.4 µM | actives 0.32% (n = 310,000);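 active = every replicate shows inhibition above about 80%, whatever the replicate mean, limit read from the data; inconclusive = mean inhibition reaches the set limit but some replicate falls short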;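 also: 0% = DMSO neutral controls and 100% = 20 µM radicicol positive controls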
# CSC inhib: cancer stem cell inhibition; cancer stem cell-like cells viability, luminescence; inhibition, % at 7.5 µM; actives 1.1% (n = 300,000); AID 2717; in the data active = inhibition above about 75%; inconclusive = no clear call, values can overlap the other calls; tested in HMLE shEcad cells
# HIF act: HIF pathway transcriptional activation. U2OS HRE-luciferase reporter, luminescence; normalized: DMSO 0%, desferrioxamine 100%. activation, % at 7.5 µM (by protocol). actives 0.32% (n = 300,000). AID 1910;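 active = mean activation of at least 10% of the iron chelator positive control signal, with at least half of replicates also reaching 10%; inconclusive = mean and replicate majority disagree about reaching 10%; inactive = mean and most replicates under 10%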
# An asterisk follows results filed as active; ? = inconclusive; · = no result shown.
SMILES,SKKanGAS inh,Beta apoptosis,T cruzi repl,PfHsp90 set2,CSC inhib,HIF act
COc1ccc(C2CC(c3cccs3)=NN2C(=O)CSc2nc3ccccc3s2)cc1 (centres undefined),6,1,33,-23,-1,-10
CCOc1ncccc1C(=O)NNC(=O)c1cccc(S(=O)(=O)N2CCOCC2)c1,·,-3,·,-6,5,·
CC(=O)n1nc2nc(C)cc(C)c2c1N,0,-2,4,2,1,1
COc1ccccc1NC(=S)NC1CCCCCCCCCCC1,12,77*,54,-8,20,0
Cc1ccc(/C=C/C(=O)OCC(=O)Nc2cccc(S(=O)(=O)N(C)C)c2)o1,2,3,-5,8,-3,-2
COc1ccc(-c2csc(N=C(N)N)n2)cc1,-4,-1,1,-17,6,3
Cc1cc2nc(-c3ccc(SCc4ccc(C#N)cc4)nc3)[nH]c2cc1C,38,9,56*,-5,16,1
CCOC(=O)c1c(S(=O)(=O)N2CCC(C)CC2)c(C)n(C)c1C,-3,-6,-2,-5,6,44*
COC(=O)C1N2C(=O)[C@@H](NC(=O)COc3ccccc3)[C@H]2SC1(C)C (some centres undefined),96*,-2,-7,·,1,1
CC(C)CN1Cc2ccccc2Oc2cc(Br)ccc2S1(=O)=O,·,·,·,-11,·,·
CCn1c(=O)c(C(=O)NNC(=O)c2cccc(Cl)c2)c(O)c2ccccc21,103*,11,-2,-11,·,0
O=c1c2ccc([N+](=O)[O-])cc2ncn1CCOc1ccc(Cl)cc1,5,-6,63*,45,6,0
COc1cc(/C=C/C(=O)O)ccc1O,-1,·,-3,-3,3,0
Cc1c(NC(=O)CSC2=C(C#N)C(c3ccccc3F)CC(=O)N2)c(=O)n(-c2ccccc2)n1C (centres undefined),96*,-3,-16,-15,-7,-3
C#C[C@]1(O)CC[C@H]2[C@@H]3CCc4cc(OC5CCCC5)ccc4[C@H]3CC[C@@]21C,103*,4,55*,-13,98*,0
COc1ccc2[nH]c(C(=O)N/N=C/c3ccccc3OC)cc2c1,-4,1,-8,0,37,?
O=C(NCCCN1CCOCC1)c1ccc(N2CCOCC2)c([N+](=O)[O-])c1,·,1,9,-9,-15,0
S=C(NCCCN1CCOCC1)N1CCN(c2nc(-c3ccc(Cl)cc3)cs2)CC1,-20,85*,2,12,104*,0
CCc1nc(NC(C)(C)C)c2cnn(-c3ccccc3)c2n1,25,-1,21,-22,95*,3
CN1Cc2cccc3c2C(Cc2ccccc2S3)C1 (centres undefined),-12,-11,58*,15,-11,0
COc1ccc(NC(=S)NN(C)C(=S)Nc2ccc(OC)cc2)cc1,-1,2,-59,3,123*,0
Cc1ccc(NC(=O)C2CCN(c3cnccn3)CC2)cc1C,-5,-1,64*,-31,6,0
Cc1nn(-c2ccccc2)c(Cl)c1C1C(C#N)=C(N)OC2=C1C(=O)CC(C)(C)C2 (centres undefined),85*,0,13,-12,35,2
CCn1cc(C(=O)O)c(=O)c2cc(F)c(N/N=C/c3ccccc3)cc21,32,5,3,4,2,1
O=C(CNC(=O)c1ccco1)N/N=C/c1cccs1,1,2,-16,-12,0,0
SMILES,SKKanGAS inh,Beta apoptosis,T cruzi repl,PfHsp90 set2,CSC inhib,HIF act
N#Cc1ccc(NCC(=O)Nc2ccc(S(=O)(=O)N3CCCCC3)cc2)cc1,·,0,·,2,2,·
COc1ccccc1OCCCn1cc(C#N)c2ccccc21,28,-3,5,-5,16,0
C=CCn1c(N2C(=O)CC(Cc3ccccc3)C2=O)nc2ccccc21 (centres undefined),64*,8,-1,-12,3,0
COCCCn1c(=N)c(C(N)=S)cc2c(=O)n3cccc(C)c3nc21,-11,9,68*,-7,1,1
CCc1ccc(CN(Cc2cccnc2)C(=O)/C=C/c2ccc(OC)cc2)cc1,1,23,64*,-11,1,0
O=C(Nc1ccc(Cl)cc1)C1CCCN(c2cnccn2)C1 (centres undefined),3,2,27,-11,13,1
CC(=O)Oc1c(S(=O)(=O)c2ccc(C)cc2)c(C)nn1C(C)(C)C,-8,-7,7,-32,14,0
Cc1nn(-c2ccccc2)c2nc(N)c(C#N)c(-c3ccc(O)c(O)c3)c12,15,-1,42,4,44,0
Cc1ccc(CCN2C(Nc3ccccc3)=NC[C@@H]2C)cc1,·,0,·,1,2,·
O=C(COc1ccc(Cl)cc1)Nc1ccc(C(=O)NCc2cccnc2)cc1,-2,101*,6,·,74,0
COc1ccc2cc(C3=CCCC3(C)C(=O)O)ccc2c1 (centres undefined),·,·,·,-19,·,·
c1ccc(COc2ccccc2CNC23CC4CC(CC(C4)C2)C3)cc1,0,35,56*,-7,41,0
Cc1ccc(N2C(=O)/C(=C\c3ccc(C(C)C)cc3)N=C2SC2CCOC2=O)cc1 (centres undefined),3,-1,16,-55,0,0
CCc1ccc2nc(N(CCCN(C)C)C(=O)c3ccc(S(=O)(=O)N4CCCc5ccccc54)cc3)sc2c1,17,20,61*,·,?,-2
Cc1nnc(SCc2ccc(Cl)cc2)nc1/C=C/N(C)C,10,-3,61*,10,27,0
CC(C)Cn1c(SCC(=O)N2CCc3ccccc3C2)nc2cc(Cl)ccc2c1=O,37,115*,18,14,32,0
Cc1ccc(S(=O)(=O)n2cc(C=O)c3ccccc32)cc1,7,-3,1,-10,11,-2
O=C(COc1ccccc1)Nc1nc(-c2ccncc2)cs1,12,-7,16,-15,-8,0
Cc1ccc(NC(=O)Cn2cnc3cc([N+](=O)[O-])ccc3c2=O)cc1,-1,-3,52,10,-9,0
O=C(Nc1nc(-c2ccccc2)cs1)Nc1ccc(F)cc1F,-5,13,26,-6,15,2
N#C/C(=C/c1ccc(N2CCCCCC2)o1)c1ccc(F)cc1,65*,36,58*,64,-10,-2

# Assay outcomes deposited in PubChem BioAssay by Broad Institute.
